This note sets out measurements from PubChem BioAssay AID504491 (The Scripps Research Institute Molecular Screening Center, 2011).

For orientation: inhibition means the change of the read-out against control, counted positive when it falls.

The source made the active and inactive calls.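 The calls were made as follows: active = inhibition of the target enzyme PAFAH2 of at least 50%, whatever the off-target enzymes show; inactive = PAFAH2 inhibition under 50%.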

Holding throughout (assay): serine hydrolase selectivity versus PAFAH2 – cell lysate, gel-based fluorescence ABPP, carbamate vs triazole urea, selectivity assay, late-stage follow-up (AID 504491)
In one experiment the test system is LYPLA2. As to conditions: BW5147 mouse T-cell proteome, gel ABPP FP-Rh, 30 min, at 20 µM, active compounds read high. The procedure, abridged: (§1)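 Assay system: mouse BW5147 T-cell soluble lysate; quantity: proteome at 1 mg/mL protein; medium: Dulbecco's phosphate-buffered saline; dosing: single dose of test compound at 20 µM; timing: 30 min compound, 30 min probe, 25 °C; technique: SDS-PAGE separation with in-gel fluorescence scanning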

The subject of a further experiment is ESD. As to conditions: BW5147 mouse T-cell proteome, gel ABPP FP-Rh, 30 min, at 20 µM, active compounds read high. The procedure, abridged: as §1
The next experiment concerns ABHD11. As to conditions: BW5147 mouse T-cell proteome, gel ABPP FP-Rh, 30 min, at 20 µM, active compounds read high. The procedure, abridged:
as §1

In a further experiment the test system is LYPLA1. The following applies: BW5147 mouse T-cell proteome, gel ABPP FP-Rh, 30 min, at 20 µM, active compounds read high. Summed up: as §1
The target in experiment [1] is Platelet-activating factor acetylhydrolase 2, cytoplasmic (Mus musculus) (UniProt Q8VDG7). As to conditions: BW5147 mouse T-cell proteome, gel ABPP FP-Rh, 30 min; PAFAH2; at 20 µM; active compounds read high. Summed up: as §1
A further experiment deals with APEH. The following applies: BW5147 mouse T-cell proteome, gel ABPP FP-Rh, 30 min, at 20 µM, active compounds read high. The procedure, abridged:
as §1

Platelet-activating factor acetylhydrolase 2, cytoplasmic (Mus musculus), sequence (Q8VDG7 whole entry, looked up): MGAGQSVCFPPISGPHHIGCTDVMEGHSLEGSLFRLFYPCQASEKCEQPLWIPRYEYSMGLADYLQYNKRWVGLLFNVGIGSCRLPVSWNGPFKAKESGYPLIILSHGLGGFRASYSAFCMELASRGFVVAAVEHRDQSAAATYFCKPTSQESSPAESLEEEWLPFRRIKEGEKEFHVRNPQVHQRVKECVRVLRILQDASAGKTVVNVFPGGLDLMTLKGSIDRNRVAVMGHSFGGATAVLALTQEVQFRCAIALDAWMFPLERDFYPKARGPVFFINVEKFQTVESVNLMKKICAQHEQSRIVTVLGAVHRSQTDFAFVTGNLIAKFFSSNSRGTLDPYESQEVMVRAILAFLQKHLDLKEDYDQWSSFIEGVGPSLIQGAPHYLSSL

Turning to `O=C(Oc1ccc([N+](=O)[O-])cc1)N1CCCCC1`, the inhibition was 0% (inactive) in the experiment on LYPLA2; 0% (inactive) with ESD; 100% in the experiment on ABHD11; 0% (inactive) in the experiment on LYPLA1; 0% (inactive) in experiment [1]; 0% (inactive) with APEH.

As to `O=C(N1CCCCC1)n1ccnn1`, the inhibition (in the experiment on LYPLA2; in the experiment on ESD; in the experiment with ABHD11; in the experiment on LYPLA1; in experiment [1]; in the experiment on APEH) was 100% each time.
